Laboratory results as given in PMC5079036 (Journal of the American Heart Association: Cardiovascular …, 2016).

What was measured:
isolated rat hearts = experiment: Isolated heart model of ischemia–reperfusion injury; settings: capsaicin 0.1 μmol/L, unpaced hearts, vs vehicle DMSO; n=4
Male Sprague‐Dawley rats = experiment: In vivo myocardial infarction rodent model; design: species or system rat
[1] = tested on: primary neonatal cardiomyocytes (PNCMs); experiment: Live cell imaging of mitochondrial membrane potential under normoxia; assay type: cell-based, rat
Outline: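 Neonatal rat cardiomyocytes (pups 1–3 days old) were plated on glass coverslips at 150 000 cells per dish. Cells were loaded with TMRE 150 nmol/L for 30 min at 37°C, then washed. Imaging was single-cell in a chamber at 37°C, 5% pco₂ and 21% po₂. Inhibitor (1 μmol/L) was added 10 min before the TRPV1 agonist (1 μmol/L). Images were taken every 5 min over 30 min and normalized to baseline (=1). n=3 biological replicates.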

humans = settings: TRPV1 antagonist; cited from earlier work

COc1cc(CNC(=O)CCCC/C=C/C(C)C)ccc1O [CAP, capsaicin]
Heart rate during first 15 minutes of infusion (isolated rat hearts): increased heart rate during the first 15 minutes of infusion
Change in heart rate after CAP administration (Male Sprague‐Dawley rats; CAP 0.1-3.0 mg/kg iv, n=6 per group): increased heart rate when given intravenously
infarct size reduction compared with control (Male Sprague‐Dawley rats; given 5 minutes before reperfusion (CAP 0.3, CsA 2.5, V1‐cal 1 mg/kg iv)): 27%
Mitochondrial membrane potential (TMRE fluorescence) ([1]; capsaicin 0.1–10 μmol/L, 30 min, normoxia, 3 biological replicates): decreased mitochondrial membrane potential

Oc1cc2c(cc1O)CN(C(=S)NCCc1ccc(Cl)cc1)CCC2 [CPZ, capsazepine]
Effect on heart rate change afforded by capsaicin (Male Sprague‐Dawley rats; CPZ 3 mg/kg or CsA 2.5 mg/kg before capsaicin 0.3 mg/kg): reduced the change in heart rate
Effect on capsaicin-induced change in mitochondrial membrane potential (TMRE) ([1]; CPZ 1 μmol/L or CsA 1 μmol/L 10 minutes prior to CAP 1 μmol/L, n=3): blocked

CC(=O)Nc1nc2c(Oc3cc(-c4ccc(C(F)(F)F)cc4)ncn3)cccc2s1 [AMG517]
Body temperature effect in humans (humans): caused sudden hyperthermia in humans that persisted for days
